{"source": "ChEMBL document CHEMBL3351942", "about": "“Rexinoids isolated from Sophora tonkinensis with a gene expression profile distinct from the synthetic rexinoid bexarotene” (J Nat Prod, 2014)", "key": {"Homo sapiens": {"species_on_record": "Homo sapiens", "assay": "Activation of PPARgamma/RXR heterodimer in human hepatoma cells assessed as increase in ANGPTL4 mRNA level at 10 uM by quantitative RT-PCR analysis", "format": "cell-based", "in_short": "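HLE human hepatoma cells (DMEM, 10% FBS, 37 °C, 5% CO2) treated with or without rosiglitazone; ANGPTL4 mRNA by SYBR green qRT-PCR, β-actin-normalized delta-delta Ct, fold vs vehicle; means ± SD of three determinants, representative of three experiments.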"}, "[1]": {"molecular_target": "T1, Peroxisome proliferator-activated receptor delta (Mus musculus) (UniProt P35396)", "T1 sequence (whole entry)": "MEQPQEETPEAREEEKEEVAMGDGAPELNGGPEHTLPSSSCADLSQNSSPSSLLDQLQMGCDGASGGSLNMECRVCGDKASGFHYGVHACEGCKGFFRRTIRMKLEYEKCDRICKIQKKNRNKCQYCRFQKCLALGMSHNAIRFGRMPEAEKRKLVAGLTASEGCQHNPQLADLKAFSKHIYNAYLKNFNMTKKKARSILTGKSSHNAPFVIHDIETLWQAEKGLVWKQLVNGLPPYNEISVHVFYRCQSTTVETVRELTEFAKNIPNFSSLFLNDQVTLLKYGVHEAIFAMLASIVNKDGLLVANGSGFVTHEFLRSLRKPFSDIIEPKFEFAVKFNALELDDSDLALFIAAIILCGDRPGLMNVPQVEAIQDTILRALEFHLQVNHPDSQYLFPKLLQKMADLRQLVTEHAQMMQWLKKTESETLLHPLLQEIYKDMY", "assay": "Activation of PPARdelta in mouse C2C12 cells assessed as induction of ANGPTL4 mRNA expression at 10 uM after 24 hrs by quantitative RT-PCR analysis", "format": "cell-based", "in_short": "(§1)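 Differentiated C2C12 myotubes (2% horse serum, 5 days) exposed 24 h with or without PPARδ agonist GW501516 (1 μM). mRNA quantified by SYBR green real-time RT-PCR, normalized to β-actin by delta-delta Ct, and expressed as fold induction vs vehicle; means ± SD of four determinants from one of two independent experiments; one-way ANOVA with Bonferroni.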"}, "[2]": {"molecular_target": "T1, Peroxisome proliferator-activated receptor delta (Mus musculus)", "assay": "Activation of PPARdelta in mouse C2C12 cells assessed as induction of CPT1A mRNA expression at 10 uM after 24 hrs by quantitative RT-PCR analysis", "format": "cell-based", "in_short": "as §1"}, "[3]": {"molecular_target": "T1, Peroxisome proliferator-activated receptor delta (Mus musculus)", "assay": "Activation of PPARdelta in mouse C2C12 cells assessed as induction of FABP3 mRNA expression at 10 uM after 24 hrs by quantitative RT-PCR analysis", "format": "cell-based", "in_short": "as §1"}, "[4]": {"molecular_target": "T2, Retinoic acid receptor RXR-beta (Homo sapiens) (UniProt P28702)", "T2 sequence (whole entry)": "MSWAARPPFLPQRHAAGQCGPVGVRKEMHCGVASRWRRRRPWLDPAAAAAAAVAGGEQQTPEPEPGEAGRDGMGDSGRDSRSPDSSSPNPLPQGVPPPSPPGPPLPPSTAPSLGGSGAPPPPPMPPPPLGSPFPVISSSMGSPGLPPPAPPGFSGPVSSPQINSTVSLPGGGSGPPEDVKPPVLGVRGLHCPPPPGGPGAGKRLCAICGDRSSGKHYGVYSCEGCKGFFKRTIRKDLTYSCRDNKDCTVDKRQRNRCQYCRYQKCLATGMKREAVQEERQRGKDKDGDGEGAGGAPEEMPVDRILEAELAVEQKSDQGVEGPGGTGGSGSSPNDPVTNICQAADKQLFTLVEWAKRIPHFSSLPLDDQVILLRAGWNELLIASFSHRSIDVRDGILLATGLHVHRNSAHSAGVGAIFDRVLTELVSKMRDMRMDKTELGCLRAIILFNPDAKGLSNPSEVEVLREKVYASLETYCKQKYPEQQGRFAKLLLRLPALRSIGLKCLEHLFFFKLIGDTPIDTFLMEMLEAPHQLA", "assay": "Binding affinity to RXRbeta (unknown origin) by receptor-SRC1 cofactor complex formation assay", "in_short": "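Ligand-dependent binding of RXR isotype to coactivator SRC-1 in an NR cofactor kit, detected with HRP-conjugated anti-RXR antibody at OD450. The full agonist CD3254 defined 100% and vehicle 0%. Efficacy was taken as maximum B/Bmax% and potency as EC50.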"}, "[5]": {"molecular_target": "T3, Peroxisome proliferator-activated receptor delta (Homo sapiens) (UniProt Q03181)", "T3 sequence (whole entry)": "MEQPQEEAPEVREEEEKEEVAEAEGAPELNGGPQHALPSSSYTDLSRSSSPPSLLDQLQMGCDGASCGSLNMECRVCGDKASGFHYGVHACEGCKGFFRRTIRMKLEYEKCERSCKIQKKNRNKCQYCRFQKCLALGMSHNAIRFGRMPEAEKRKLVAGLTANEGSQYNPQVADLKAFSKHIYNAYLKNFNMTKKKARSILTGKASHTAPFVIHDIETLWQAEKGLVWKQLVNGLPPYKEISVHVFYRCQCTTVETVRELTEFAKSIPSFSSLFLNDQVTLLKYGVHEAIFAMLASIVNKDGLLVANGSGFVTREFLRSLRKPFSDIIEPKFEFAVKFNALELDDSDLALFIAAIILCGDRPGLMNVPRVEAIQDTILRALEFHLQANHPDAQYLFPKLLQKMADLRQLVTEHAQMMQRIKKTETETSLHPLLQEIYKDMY", "assay": "Activation of PPARdelta (unknown origin) by receptor-CBP cofactor complex formation assay", "in_short": "(§2)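 Cell-free cofactor recruitment ELISA: ligand-dependent binding of PPAR isotypes to CBP, detected by HRP-conjugated anti-PPAR antibody at OD450. Full agonists GW7647 (α), GW1929 (γ), GW501516 (δ) define 100%, vehicle 0%; efficacy as maximum B/Bmax% and potency as EC50.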"}, "[6]": {"molecular_target": "T4, Peroxisome proliferator-activated receptor gamma (Homo sapiens) (UniProt P37231)", "T4 sequence (whole entry)": "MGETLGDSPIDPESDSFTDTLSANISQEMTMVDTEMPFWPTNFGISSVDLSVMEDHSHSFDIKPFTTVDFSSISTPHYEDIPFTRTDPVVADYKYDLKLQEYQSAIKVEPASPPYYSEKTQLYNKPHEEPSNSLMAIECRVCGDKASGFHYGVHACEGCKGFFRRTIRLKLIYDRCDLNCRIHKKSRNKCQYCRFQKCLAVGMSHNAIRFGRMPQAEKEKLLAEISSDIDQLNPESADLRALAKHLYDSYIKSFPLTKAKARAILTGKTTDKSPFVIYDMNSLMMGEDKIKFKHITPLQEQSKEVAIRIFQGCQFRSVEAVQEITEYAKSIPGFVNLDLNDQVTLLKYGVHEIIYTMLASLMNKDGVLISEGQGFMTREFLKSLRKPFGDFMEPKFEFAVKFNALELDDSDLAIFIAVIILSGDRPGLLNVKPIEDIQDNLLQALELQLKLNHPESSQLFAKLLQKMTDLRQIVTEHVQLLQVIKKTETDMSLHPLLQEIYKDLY", "assay": "Activation of PPARgamma (unknown origin) by receptor-CBP cofactor complex formation assay", "in_short": "as §2"}}, "note": "Activity calls are given as the source filed them. The rule behind the calls is not given here.", "data": [{"compound": "CC(C)=CCc1cc([C@@H]2CC(=O)c3ccc(O)c(CC=C(C)C)c3O2)cc2c1OC(C(C)(C)O)C2", "note": "(some centres not stated)", "values": [{"measurement": "Activity", "setting": "Homo sapiens", "value": "Active"}, {"measurement": "Activity", "setting": "[1]", "value": "Active"}, {"measurement": "Activity", "setting": "[2]", "value": "Active"}, {"measurement": "Activity", "setting": "[3]", "value": "Active"}, {"measurement": "Activity", "setting": "[4]", "value": "inactive"}, {"measurement": "Activity", "setting": "[5]", "value": "inactive"}, {"measurement": "Activity", "setting": "[6]", "value": "inactive"}]}]}
